Tested on: MS2 coat protein
Assay: apparent Kd, MS2 coat protein; higher = weaker binding; RNA-MaP array; FMN 200 µM where present
How it was run: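 Green signal was scaled to red-channel RNA signal and control-cluster median Fmax, and the apparent Kd was taken as the median of filtered per-cluster binding-curve fits. The binding series used SNAP-549-labelled MS2 coat protein from 0.7 or 1.5 nM, doubling to 3 µM, on designs transcribed by stalled E. coli RNA polymerase on Illumina sequencing-chip clusters. Each series ran without and then with constant ligand in 100 mM Tris-HCl pH 7.5, 80 mM KCl, 4 mM MgCl2, BSA, DTT, yeast tRNA and Tween-20.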

[1] = designed as: OFF switch for flavin mononucleotide, no ligand
[2] = ligand present: flavin mononucleotide, designed as: OFF switch for flavin mononucleotide
[3] = designed as: ON switch for flavin mononucleotide, no ligand
[4] = ligand present: flavin mononucleotide, designed as: ON switch for flavin mononucleotide

GCGUACAUAUCAGGAUAUCAUAUUAUUGUUUUACUCAGUGUAUACAUGAGGAUCACCCAUGUUCUUGAGAAGGGAUAUGUACGC
apparent Kd [1]: 8.22 nM | apparent Kd [2]: 9.91 nM

GCGUACAUAUCAGGAUAUCAUAUUAUUGUUUUACUCAGUGUAUACAUGAGGAUCACCCAUGUUCUUGAGAAGGGAUUACUACGC
apparent Kd [1]: 15.2 nM | apparent Kd [2]: 14.7 nM

GCGUACAUAUCAGGAUAUCAUUGUAUUGUUUAACUCAGUGUAUACAUGAGGAUCACCCAUGUUCUUGAGAAGGGAUUACUACGC
apparent Kd [1]: 14.1 nM | apparent Kd [2]: 15.4 nM

GCGUCAGAAUUAAUUGUGACAUACAGAAGGCAAUAGUUAAUUUCAGACAUGAGGAUCACCCAUGUUGAGGAUAUGUAGAGAAUC
apparent Kd [1]: 11.8 nM | apparent Kd [2]: 10.5 nM

GCGUGGUUCUAGAAGGUGCUAGCGAUAAGCUAGCAAGGAUAUAGACAUGAGGAUCACCCAUGUCUUAAAGAAAUGGACACACGC
apparent Kd [1]: 5.04 nM | apparent Kd [2]: 5.55 nM

GCGUUAGAAACACAUGUAUUACAUGAGGAUCACCCAUGUUACUAGGAUAUGUAUUAGAAUUUACAACAGAAGGAGUAAGAACGC
apparent Kd [1]: 10.8 nM | apparent Kd [2]: 14.6 nM

GCGUUCUUGUAGAAGGUACUUUCGACAUCUUAUAAACGCUUGACACAUGAGGAUCACCCAUGUUGUAAGGAUAUACAUGAACGC
apparent Kd [3]: 6.61 nM | apparent Kd [4]: 6.41 nM

GCUACGUCAGGAUAUCUGAUGUCUAACUUCGGUUAGACAUCAGAGAAGGGACAUGAGGAUCACCCAUGUAGCAA
apparent Kd [1]: 93.5 nM | apparent Kd [2]: 122 nM

GCUAGGAGUGUGAGGAUAUGCUGUACCUUGGUACAGCAGAAGGCACAUGAGGAUCACCCAUGUGAAGACCUAGC
apparent Kd [1]: 25.9 nM | apparent Kd [2]: 151 nM

GCUAGUAUUGCAGGAUAUUGAGAAUAAUUUUGGCAAGAAGGGCAUUACAUGAGGAUCACCCAUGUUUUCCUUAGUCAUACUAGC
apparent Kd [1]: 6.39 nM | apparent Kd [2]: 5.85 nM

GCUAGUAUUGCAGGAUAUUGUGUUUAAUUAUGGCAAGAAGGGCAUUACAUGAGGAUCACCCAUGUUUUCCUUAGUCAUACUAGC
apparent Kd [1]: 5.57 nM | apparent Kd [2]: 6.63 nM

GCUCGAUGCGCUGAGCACAUGAGGAUCACCCAUGUAAAUGGUCAGGAUAUUUACGUGCUUUAUGUAGAGAAGGGACCAUCGAGC
apparent Kd [3]: 286 nM | apparent Kd [4]: 30.9 nM

GCUCGUAGACAGAAGGCGACAUGAGGAUCACCCAUGUUGGCUCGGGUAUGACCAAUCCGCAUGAUCGAGGAUAUGUCCGCGGGC
apparent Kd [1]: 287 nM | apparent Kd [2]: 16.4 nM

GCUCUAUGCUAGAAGGCGUGAAACAUGAGGAUCACCCAUGUCAGAGAUAUGAGGAUAUGGCAUAGAGCAAAAGACGGAAACGUC
apparent Kd [3]: 18.7 nM | apparent Kd [4]: 5.25 nM

GCUGACGAUGUAGGAUAUCAGUAUAAUAAAUACUGAGAAGGACAUGAGGAUCACCCAUGUAAACUCCGUCAGCAGAGGAAACUC
apparent Kd [1]: 19.6 nM | apparent Kd [2]: 24.1 nM

GCUGACGAUGUAGGAUAUCAGUAUAAUAAAUACUGAGAAGGACAUGAGGAUCACCCAUGUAACUCACGUCAGCAGAGGAAACUC
apparent Kd [1]: 17.6 nM | apparent Kd [2]: 20.4 nM

GCUGACGAUGUAGGAUAUCUCGACGAUAAGUCGAGAGAAGGACAUGAGGAUCACCCAUGUAAACUCGCGUCAGCGAGGAAACUC
apparent Kd [1]: 17.9 nM | apparent Kd [2]: 20.1 nM

GCUGACGUAGGAUAUCAAUAGCCUCACAUGAGGAUCACCCAUGUCGGUAGGUGUACUGGAUGAGAAGGACGUCGUU
apparent Kd [1]: 38.3 nM | apparent Kd [2]: 23.9 nM

GCUGCAUAGGCAGGAUAUGCAACAAUGAGAAUAAAAUAUAACUCAUUGACAUGAGGAUCACCCAUGUAGAAGGGCCUGUGCAGU
apparent Kd [1]: 19 nM | apparent Kd [2]: 18.2 nM

GCUGCAUAGUCAGGAUAUGCAAAGUAAUGUAUGGAAACAUACAUUACAACAUGAGGAUCACCCAUGUAGAAGGGACUGUGCAGU
apparent Kd [1]: 13.9 nM | apparent Kd [2]: 12.2 nM

GCUGCGCGAGGAUAUGCGGUUCGCGCGGUGGCCCGUGGCGGACAUGAGGAUCACCCAUGUAGAAGGCGUGCGGG
apparent Kd [1]: 11.1 nM | apparent Kd [2]: 12.1 nM

GCUGCGCGAGGAUAUGCGGUUCGCGCUGUGGCCCGUGGCGGACAUGAGGAUCACCCAUGUAGAAGGCGUGCGGG
apparent Kd [1]: 13 nM | apparent Kd [2]: 15.1 nM

GCUGCGCGAGGAUAUGCGGUUUGUGCUGUGGCCCGUGGCGUACAUGAGGAUCACCCAUGUAGAAGGCGUGUGGG
apparent Kd [1]: 26.1 nM | apparent Kd [2]: 28.9 nM

GCUGCUUAUGAGAAGGCGAUCAUGAAACAUGAUCGAGGAUAUCAUGUAAACAUGAGGAUCACCCAUGUAUGGGUAUUAUGCAGC
apparent Kd [3]: 374 nM | apparent Kd [4]: 37.6 nM

GCUGGCAUGCAAGGAUAUCCUUCCGAGUAGGAAGGAGAAGGUGCUUGUGGGACAUGAGGAUCACCCAUGUAUGUUGGCCACGAC
apparent Kd [3]: 134 nM | apparent Kd [4]: 79.2 nM

GCUGGGUCAGGAUAUACAAGAUCGAAAGAUCUGUGAAACGAACAUGAGGAUCACCCAUGUAGAAGGGACUGGGC
apparent Kd [1]: 20.5 nM | apparent Kd [2]: 33.2 nM

GCUGUCGCAUGAGGAUAUGGUCAGCUUUGCUGACCAGAAGGCAUGUCAAUAGACAUGAGGAUCACCCAUGUGGUUAGGGCGGCU
apparent Kd [3]: 1030 nM | apparent Kd [4]: 93.5 nM
